Measured values as given in ChEMBL document CHEMBL1275289, “The synthesis, structure and activity evaluation of pyrogallol and catechol derivatives as Helicobacter pylori urease inhibitors” (Eur J Med Chem, 2010).

Tests used:
[1] = target: T1, Urease subunit alpha/Urease subunit beta (Helicobacter pylori (strain ATCC 700392 / 26695) (Campylobacterpylori), UniProt P69996); test: Inhibition of cell free Helicobacter pylori ATCC 43504 urease assessed as reduction in ammonia production by indophenol based Berthelot color reaction method
T1 sequence (P69996 whole entry): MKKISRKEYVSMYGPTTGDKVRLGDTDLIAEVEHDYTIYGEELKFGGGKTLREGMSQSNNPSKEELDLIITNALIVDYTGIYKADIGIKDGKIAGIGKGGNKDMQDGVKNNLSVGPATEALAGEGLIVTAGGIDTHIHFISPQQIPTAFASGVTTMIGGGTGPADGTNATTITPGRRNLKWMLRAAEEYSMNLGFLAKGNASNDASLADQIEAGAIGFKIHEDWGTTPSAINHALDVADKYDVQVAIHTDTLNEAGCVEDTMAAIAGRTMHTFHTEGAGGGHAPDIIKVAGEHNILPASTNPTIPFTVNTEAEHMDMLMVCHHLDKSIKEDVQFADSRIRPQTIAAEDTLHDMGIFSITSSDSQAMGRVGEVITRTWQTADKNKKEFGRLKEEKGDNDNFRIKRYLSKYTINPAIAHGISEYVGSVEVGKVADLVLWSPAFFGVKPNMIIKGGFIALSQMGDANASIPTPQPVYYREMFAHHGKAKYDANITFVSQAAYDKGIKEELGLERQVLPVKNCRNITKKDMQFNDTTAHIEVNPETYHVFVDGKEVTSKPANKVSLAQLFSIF
T1 sequence (P14916 whole entry, further chain): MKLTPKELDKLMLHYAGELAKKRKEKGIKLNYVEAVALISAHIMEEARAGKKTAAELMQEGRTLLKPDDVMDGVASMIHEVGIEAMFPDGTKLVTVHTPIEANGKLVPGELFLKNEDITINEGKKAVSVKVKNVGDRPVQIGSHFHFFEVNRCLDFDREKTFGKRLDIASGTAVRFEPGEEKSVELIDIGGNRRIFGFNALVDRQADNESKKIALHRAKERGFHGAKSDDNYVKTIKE
Method in brief: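 H. pylori ATCC 43504 grown 24 h at 37 °C, microaerobic (5% O2, 10% CO2, 85% N2), in Brucella broth with 10% heat-inactivated horse serum. Cells (2.0 × 10⁸ CFU/mL) pelleted at 5000 g, 4 °C, washed twice in PBS pH 7.4, stored at −80 °C, then sonicated 60 s in water with protease inhibitors. Extract preincubated with compound 1.5 h at room temperature; ammonia measured by indophenol method.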

[2] = target: T1, Urease subunit alpha/Urease subunit beta; test: Inhibition of urease in intact Helicobacter pylori ATCC 43504 assessed as reduction in ammonia production by indophenol based Berthelot color reaction method
Method in brief: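 H. pylori grown 24 h at 37 °C in Brucella broth with 10% heat-inactivated horse serum under microaerobic gas (5% O₂, 10% CO₂, 85% N₂). Cells harvested, washed twice in PBS pH 7.4, and resuspended to 4.0 × 10⁷ CFU/mL. Suspension pre-incubated with compound for 1.5 h at room temperature. Ammonia production measured by the indophenol (Berthelot) method.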

Row | SMILES | IC50 [1] [µM] | IC50 [2] [µM]
1 | COc1ccc(CCc2ccc(Cl)cc2)cc1OC | 254 | 
2 | Oc1ccc(CCc2ccc(Br)cc2)c(O)c1O | 48 | 
3 | Oc1ccc(CCc2cccc(Cl)c2)c(O)c1O | 50 | 
4 | Oc1ccc(CCc2cccc(Br)c2)c(O)c1O | 52 | 
5 | Oc1ccc(CCc2ccc(Cl)cc2)cc1O | 8.3 | 50.1
6 | Oc1ccc(CCc2cccc(Cl)c2)cc1O | 15.7 | 94.7
7 | CCc1ccc(O)c(O)c1O | 34 | 
8 | CCCCc1ccc(O)c(O)c1O | 79 | 
9 | CCCCCCc1ccc(O)c(O)c1O | 91 | 
10 | CCCCCCCCc1ccc(O)c(O)c1O | 103 | 
11 | CCCCCCCCCCc1ccc(O)c(O)c1O | 124 | 
12 | Oc1ccc(CCc2ccc(F)cc2)cc1O | 6.2 | 32.4
13 | Oc1ccc(CCc2ccc(O)c(O)c2)cc1 | 1.5 | 4.2
14 | Oc1ccc(CCc2ccc(F)cc2)c(O)c1O | 43 | 
15 | Oc1ccc(CCc2ccc(Cl)cc2)c(O)c1O | 47 | 
16 | Oc1ccc(CCc2cccc(Br)c2)cc1O | 16.9 | 88.9
17 | COc1ccc(CCc2ccc(O)c(O)c2)cc1OC | 22.7 | 
18 | CCc1ccc(O)c(O)c1 | 4.9 | 17.3
19 | CCCCc1ccc(O)c(O)c1 | 7.9 | 38.1
20 | CCCCCCc1ccc(O)c(O)c1 | 12.3 | 77.8
21 | CCCCCCCCc1ccc(O)c(O)c1 | 58 | 
22 | COc1ccc(CCc2ccc(O)cc2)cc1OC | 204 | 
23 | COc1ccc(CCc2cccc(Cl)c2)cc1OC | 235 | 
24 | COc1ccc(CCc2ccc(O)c(O)c2O)cc1OC | 71 | 
25 | CCOc1ccc(CCc2ccc(O)c(O)c2O)cc1OCC | 69 | 
26 | CCCCCCCCCCCCc1ccc(O)c(O)c1O | 168 | 
27 | CCCCCCCCCCCCCCc1ccc(O)c(O)c1O | 250 | 
28 | Oc1ccc(CCc2ccc(O)c(O)c2O)cc1 | 32 | 
29 | COc1ccc(CCc2ccccc2O)cc1OC | 227 | 
30 | CC(=O)NO [ACETOHYDROXAMIC ACID] | 17.2 | 101
